The values below come from ChEMBL document CHEMBL4376840, “Application of Fluorine- and Nitrogen-Walk Approaches: Defining the Structural and Functional Diversity of 2-Phenylindole Class of Cannabinoid 1 Receptor Positive Allosteric Modulators” (J Med Chem, 2020).

The target in data set [1] is T1, Cannabinoid receptor 1 (Homo sapiens, UniProt P21554). In words: Positive allosteric modulatory activity at human CB1R expressed in CHO-K1 cells assessed as increase in CP55940-induced inhibition of forskolin-stimulated cAMP production after 30 mins in presence of CP55940 at EC20 concentration by hit-hunter cAMP assay. In kind it is functional, cell-based. A digest of the protocol: (§1)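 Read-out was chemiluminescent cAMP detection, fit with a variable-slope 4-parameter regression. n = 1–3 independent experiments in duplicate.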
A general note: cAMP levels reflect the balance of adenylyl cyclase and phosphodiesterase activity.

For data set [2], the target named is T1, Cannabinoid receptor 1. In words: Positive allosteric modulatory activity at human CB1R expressed in CHO-K1 cells assessed as increase in CP55940-induced inhibition of forskolin-stimulated cAMP production after 30 mins in presence of CP55940 at EC20 concentration by hit-hunter cAMP assay relative to control. In kind it is functional, cell-based. The gist of the method:
as §1

In data set [3] the target is T1, Cannabinoid receptor 1. The data set is described as follows: Positive allosteric modulatory activity at human CB1R expressed in CHO-K1 cells assessed as increase in CP55940-induced beta-arrestin2 recruitment after 90 mins in presence of CP55940 at EC20 concentration by pathhunter beta-arrestin assay relative to control. The class given is cell-based. The gist of the method: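 Read-out was chemiluminescent β-arrestin2 recruitment, fit with a 4-parameter regression. n = 1–3 independent experiments in duplicate.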
(Activated receptors often draw arrestin, which recruitment assays turn into a signal.)

Data set [4] deals with Cannabinoid receptor 1 (Rattus norvegicus, UniProt P20272). The data set is described as follows: Allosteric agonist activity at N-terminal GFP-tagged rat CB1R expressed in HEK293 cells assessed as inhibition of forskolin-induced cAMP production after 30 min by TR-FRET assay. The class given is functional, cell-based. A digest of the protocol:
(§2)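 HEK293 cells stably expressing N-terminal GFP-tagged rat CB1R were trypsin-EDTA dissociated and resuspended in HBSS with 0.1% BSA and 0.5mM IBMX at 500 cells/well. Cells got 5μM forskolin plus compound (1 pM – 10 μM) alone for 30 min. 4-parameter fit; Emin is the lower plateau. n ≥ 3, triplicate.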

In data set [5] the target is Cannabinoid receptor 1 (Rattus norvegicus) (UniProt P20272). The data set is described as follows: Allosteric agonist activity at N-terminal GFP-tagged rat CB1R expressed in HEK293 cells assessed as inhibition of forskolin-induced cAMP production by measuring cAMP accumulation at minimal level at higher concentrations after 30 min by TR-FRET assay relative to forskolin. The class given is functional, cell-based. The gist of the method:
as §2

The target is the same in data set [6]. The data set is described as follows: Positive allosteric modulatory activity at N-terminal GFP-tagged rat CB1R receptor expressed in HEK293 cells assessed as increase in CP55940-induced inhibition of forskolin-induced cAMP accumulation by measuring Emax for cAMP accumulation at low concentration of CP55940 at 0.001 microM after 30 mins by TR-FRET assay relative to forskolin. The class given is functional, cell-based.

The target is the same in data set [7]. The data set is described as follows: Positive allosteric modulatory activity at N-terminal GFP-tagged rat CB1R receptor expressed in HEK293 cells assessed as increase in CP55940-induced inhibition of forskolin-induced cAMP accumulation by measuring Emax for cAMP accumulation at low concentration of CP55940 at 0.1 microM after 30 mins by TR-FRET assay relative to forskolin. In kind it is functional, cell-based.

Data set [8] shares this target. In words: Positive allosteric modulatory activity at N-terminal GFP-tagged rat CB1R receptor expressed in HEK293 cells assessed as increase in CP55940-induced inhibition of forskolin-induced cAMP accumulation by measuring Emax for cAMP accumulation at low concentration of CP55940 at 0.3 microM after 30 mins by TR-FRET assay relative to forskolin. The class given is functional, cell-based.

The target in data set [9] is T1, Cannabinoid receptor 1. In words: Displacement of [3H]SR141716A from human CB1R receptor expressed in CHO cell membranes after 2 hrs by liquid scintillation spectrometry analysis. (In general: Displacement assays read how much labelled ligand stays bound in the presence of the test substance.)
The target of data set [10] is T1, Cannabinoid receptor 1. The data set is described as follows: Displacement of [3H]CP55940 from human CB1R receptor expressed in CHO cell membranes after 60 mins by liquid scintillation spectrometry analysis.
The target in data set [11] is T1, Cannabinoid receptor 1. In words: Agonist activity at human CB1 receptor expressed in CHO cell membranes assessed as increase in G-protein coupling by measuring [35S]GTPgammaS binding after 90 mins in presence of [35S]GTPgammaS by liquid scintillation analysis. The class given is functional. A digest of the protocol: (§3)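 [35S]GTPγS binding to G protein in membranes from CHO cells stably expressing human CB1R, with test compound given alone. Data fit to a variable-slope 4-parameter nonlinear regression. n = 4–6 independent experiments in duplicate.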

For data set [12], the target named is T1, Cannabinoid receptor 1. In words: Agonist activity at human CB1 receptor expressed in CHO cell membranes assessed as increase in G-protein coupling by measuring [35S]GTPgammaS binding after 90 mins in presence of [35S]GTPgammaS by liquid scintillation analysis relative to control. The class given is functional. The gist of the method: as §3
For data set [13], the target named is T1, Cannabinoid receptor 1. In words: Allosteric agonist activity at human CB1R expressed in CHO-K1 cells assessed as increase in beta arrestin2 recruitment after 90 mins by pathhunter beta-arrestin assay. In kind it is cell-based. A digest of the protocol: (§4)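 PathHunter CHO-K1 hCB1R cells (20,000/well) were held overnight in Opti-MEM with 1% FBS. Compound alone (0.10 nM – 10 μM) was given at 37°C for 90 min, then detection solution for 60 min at room temperature and chemiluminescence was read.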

Data set [14] addresses T1, Cannabinoid receptor 1. In words: Allosteric agonist activity at human CB1R expressed in CHO-K1 cells assessed as increase in beta arrestin2 recruitment after 90 mins by pathhunter beta-arrestin assay relative to CP55940. In kind it is cell-based. A digest of the protocol: as §4
Data set [15] has as its system Mus musculus. The data set is described as follows: Effect on contralateral paw withdrawl threshold in CFA-induced mechanical allodynia CD1 mouse model at 0.1 to 30 mg/kg, ip measured every 3 hrs for 2 days post treatment by Von Frey test. The class given is ADME, organism-based. As to conditions: in vivo, 48 h. A digest of the protocol: (§5)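 Mice received CFA injection into one paw. Mechanical paw withdrawal thresholds were measured in the injected (ipsilateral) and contralateral paws after i.p. compound at 0.1, 0.3, 1, 3, 10 or 30 mg/kg, compared with vehicle-treated groups at the same times.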

For data set [16], the system named is Mus musculus. The data set is described as follows: Antiallodynic activity against CFA-induced mechanical allodynia CD1 mouse model assessed as increase in ipsilateral paw withdrawal threshold at 3 to 30 mg/kg, ip measured every 3 hrs for 2 days post treatment by Von Frey test. In kind it is functional, organism-based. A digest of the protocol:
as §5

The subject of data set [17] is Mus musculus. The data set is described as follows: Antiallodynic activity against CFA-induced mechanical allodynia CD1 mouse model assessed as effect on ipsilateral paw withdrawal threshold at 30 mg/kg, ip after 4 hrs post treatment by Von Frey test. In kind it is functional, organism-based. A digest of the protocol:
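Time course in the CFA model at 30 mg/kg i.p. Ipsilateral and contralateral mechanical paw withdrawal thresholds were followed from 30 min to 4 h post-injection in wild-type and CB1 knockout mice. Compared with vehicle by ANOVA and Bonferroni post hoc tests.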

For data set [18], the system named is Mus musculus. The data set is described as follows: Antinociceptive activity in C57BL/6 mouse at 3 to 10 mg/kg, ip after 20 mins post treatment by warm water tail-flick assay. The class given is functional, organism-based.
For data set [19] the following is noted: human, microsomes, 1 µM.
For data set [20] the following is noted: rat, microsomes, 1 µM.
For data set [21] the following is noted: buffer, pH 7.4, 2 h.

Calls of active or inactive are those of the source. A value given as a limit tells only on which side of the number the result lay.

T1 sequence (P21554 whole entry): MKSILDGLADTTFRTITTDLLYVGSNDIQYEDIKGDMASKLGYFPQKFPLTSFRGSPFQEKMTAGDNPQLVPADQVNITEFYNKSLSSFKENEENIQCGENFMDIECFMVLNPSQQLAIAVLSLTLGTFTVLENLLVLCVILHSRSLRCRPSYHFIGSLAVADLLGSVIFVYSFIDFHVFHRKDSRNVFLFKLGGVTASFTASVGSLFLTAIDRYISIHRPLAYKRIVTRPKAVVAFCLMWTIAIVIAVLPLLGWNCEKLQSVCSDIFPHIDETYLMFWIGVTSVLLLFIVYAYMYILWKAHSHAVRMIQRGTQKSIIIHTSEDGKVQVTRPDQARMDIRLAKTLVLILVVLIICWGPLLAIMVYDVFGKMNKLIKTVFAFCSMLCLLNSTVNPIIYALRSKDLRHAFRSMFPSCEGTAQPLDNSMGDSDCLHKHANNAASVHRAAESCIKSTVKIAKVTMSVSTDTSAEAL
Cannabinoid receptor 1 (Rattus norvegicus), sequence (P20272 whole entry): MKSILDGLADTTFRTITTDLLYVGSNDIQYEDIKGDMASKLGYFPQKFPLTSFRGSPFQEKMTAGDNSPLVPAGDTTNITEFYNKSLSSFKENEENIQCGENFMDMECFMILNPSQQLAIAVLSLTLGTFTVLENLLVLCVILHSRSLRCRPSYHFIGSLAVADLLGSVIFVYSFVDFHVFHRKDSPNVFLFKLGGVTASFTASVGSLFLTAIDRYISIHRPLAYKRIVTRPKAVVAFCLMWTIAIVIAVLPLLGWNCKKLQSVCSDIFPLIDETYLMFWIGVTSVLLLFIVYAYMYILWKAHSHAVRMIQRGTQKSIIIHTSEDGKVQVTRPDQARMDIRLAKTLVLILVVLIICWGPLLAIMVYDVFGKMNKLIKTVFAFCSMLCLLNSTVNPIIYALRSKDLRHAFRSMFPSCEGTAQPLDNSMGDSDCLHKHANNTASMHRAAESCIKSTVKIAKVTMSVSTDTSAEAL
Cannabinoid receptor 1 (Rattus norvegicus, UniProt P20272), sequence (P20272 whole entry): as above

In the case of `O=[N+]([O-])CC(c1ccccc1F)c1c(-c2cccc(F)c2)[nH]c2cc(F)ccc12` (stereo unspecified), the EC50 on Cannabinoid receptor 1 [1] stood at 28 nM; at Cannabinoid receptor 1 [4] it was 27 nM; at Cannabinoid receptor 1 [11], 47 nM; on Cannabinoid receptor 1 [13] it was 1600 nM. Besides, the Emax stood at 93% at Cannabinoid receptor 1 [2]; 71% on Cannabinoid receptor 1 [3]; 76% in data set [6]; 46% in data set [7]; 32% in data set [8]; 81% at Cannabinoid receptor 1 [12]. For the same compound, the Emax on Cannabinoid receptor 1 [14] stood at 34%. In data set [5], the Emin amounted to 32%. For the same compound, the Ki was determined as 4.8 nM at Cannabinoid receptor 1 [9] and 88 nM at Cannabinoid receptor 1 [10]. For the same compound, in the data set with Mus musculus [15], the Activity entry was “Non-Toxic”. In addition, the outcome in the data set on Mus musculus [16] and in the data set with Mus musculus [18] was Active. In the data set on Mus musculus [17], the result was inactive. Besides, the CLH in [19] was 44.9 µL/min; in [20] it was 248 µL/min. In addition, in [21], the Kinetic_solubility was found to be 1.56 µM.

For the compound `O=[N+]([O-])CC(c1ccccc1F)c1c(-c2cccc(F)c2)[nH]c2c(F)cccc12` (stereo unspecified), the EC50 at Cannabinoid receptor 1 [1] is 9.1 nM; at Cannabinoid receptor 1 [4] it was 26 nM; on Cannabinoid receptor 1 [11] it was 33 nM; on Cannabinoid receptor 1 [13], greater than 10000 nM. In addition, the Emax stood at 93% on Cannabinoid receptor 1 [2]; 82% at Cannabinoid receptor 1 [3]; 74% in data set [6]; 52% in [7]; 33% in data set [8]; 84% on Cannabinoid receptor 1 [12]. In addition, the Emax on Cannabinoid receptor 1 [14] was determined as 25%. The Emin in data set [5] turned out to be 30%. Also, the Ki on Cannabinoid receptor 1 [9] came to 5.2 nM; at Cannabinoid receptor 1 [10], 94 nM. Also, in the data set on Mus musculus [15], the Activity entry is listed as “Non-Toxic”. In addition, the outcome in the data set with Mus musculus [16] and with Mus musculus [18] was Active. Besides, the result in the data set with Mus musculus [17] was inactive. The CLH in [19] worked out at 44.4 µL/min. In addition, the Kinetic_solubility in data set [21] stood at 1.56 µM.

What is called EC50 is the concentration at which the effect is half-maximal. As usually defined, the Emax is the maximal effect, on the per cent scale that the assay sets. By Ki is commonly meant a dissociation constant, usually derived from enzyme kinetics or from competition with a known ligand. Low readings indicate higher affinity, high ones lower affinity.
